Screening data deposited in PubChem by Broad Institute.
miR-122 sensor = miR-122 inhibition in Huh7 cells; actives 0.3% (n = 340,000); AID 602342; activation (reporter increase), % at 12.5 µM; Huh7 miR-122 Renilla luciferase sensor, 48 h; neutral wells = 0, positive control = 100;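 active = mean replicate activation score at least 90 and every replicate individually at or above 90; inconclusive = only one of the two criteria met; inactive = neither criterion met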;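 also: higher luciferase means less miR-122 activity so hits act as miR-122 inhibitors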
ERAP1 HTS inh = ERAP1 (human) enzyme inhibition; Q9NZ08; recombinant ERAP1, Leu-AMC fluorescence, 60 min; inhibition, % at 10.7 µM; actives 0.15% (n = 340,000);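 active = mean replicate inhibition of at least 30%, or all replicates individually reaching that 30% level; inactive = mean below 30% and not every replicate reaching it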;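 also: 0% = neutral control wells and 100% = L-leucinethiol positive control wells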
F508del corr = correctors of CFTR F508del function in bronchial epithelial cells | activity (quench increase), % at 7.58 µM | AID 720511 | actives 0.36% (n = 350,000) | CFBE cells, YFP halide quenching; stimulated with forskolin plus potentiator P3; % fluorescence drop versus neutral controls;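 active = mean added fluorescence quench of at least 8% versus neutral control, with both replicates also reaching 8%; inconclusive = only one of the mean or replicate conditions met; inactive = mean below 8% and not both replicates reaching 8%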;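 also: cells transiently co-express mutant CFTR-F508del with the halide-sensitive YFP; corrector assay measuring rescue of mutant channel to the surface after 24 h compound exposure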
E-sel inducer = E-selectin induction on HUVECs; P16581; HUVEC E-selectin immunofluorescence imaging; normalized: neutral wells 0, TNF-alpha wells 100; activation, % at 7.58 µM; actives 0.37% (n = 260,000); AID 686992;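 active = mean E-selectin-positive cell signal at least 10% of the positive control, reached in at least 60% of replicates, without over 20% cell loss; inconclusive = no rule given, readout overlaps actives, possibly toxicity-flagged; inactive = the rest, including those meeting only one limit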
Target sequence (P16581 whole entry, looked up): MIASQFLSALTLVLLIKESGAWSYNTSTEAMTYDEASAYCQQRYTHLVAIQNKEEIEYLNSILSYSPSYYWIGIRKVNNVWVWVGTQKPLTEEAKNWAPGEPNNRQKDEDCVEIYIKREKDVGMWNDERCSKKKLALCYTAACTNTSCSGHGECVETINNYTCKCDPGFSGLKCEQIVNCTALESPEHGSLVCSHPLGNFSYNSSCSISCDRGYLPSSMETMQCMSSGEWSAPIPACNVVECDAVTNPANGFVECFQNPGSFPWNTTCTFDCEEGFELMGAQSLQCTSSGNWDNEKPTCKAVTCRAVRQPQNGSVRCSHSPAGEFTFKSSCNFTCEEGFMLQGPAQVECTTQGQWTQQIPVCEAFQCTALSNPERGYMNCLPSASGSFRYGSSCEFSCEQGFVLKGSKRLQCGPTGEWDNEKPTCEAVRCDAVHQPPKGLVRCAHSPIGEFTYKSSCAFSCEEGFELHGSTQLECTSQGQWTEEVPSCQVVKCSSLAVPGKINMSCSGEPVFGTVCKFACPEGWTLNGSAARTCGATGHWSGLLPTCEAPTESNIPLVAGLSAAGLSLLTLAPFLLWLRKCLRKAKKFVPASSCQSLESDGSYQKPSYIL
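Test system: HUVEC | Signal: Immunofluorescence imaging | Read-out: Percent E-selectin-positive cells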
DENV2 CPE = inhibitors of DENV2 cytopathic effect; DENV2-infected cells, cytopathic effect rescue, plate reader; CPE inhibition, % at 9.99 µM; actives 1.7% (n = 350,000); AID 651640; in the data active = CPE inhibition above about 20%, passing the limit was not always enough; inconclusive = no clear call, values can overlap the other calls; tested in BHK-21 cells;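 also: 0% = median of neutral control wells and 100% = median of positive control wells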
INS-1E GSIS act = primary screen for activators of insulin secretion dependent on glucose, INS-1E cells, GLuc reporter luminescence | actives 0.61% (n = 370,000) | INS-1E GLuc reporter insulin secretion, 2-3 h | AID 743287 | activation, % at 16.6 µM;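 active = lowest replicate activation of at least 40%, so every replicate reaches that level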;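 also: 0% = median of neutral control wells and 100% = median of IBMX positive control wells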
* marks the source's active call; other numbers are inactive results; ? = inconclusive; . = no result shown; [ ] = remark or other dose. The list is not random: actives were taken first. Their share in the collection is about 2.6%.

SMILES	miR-122 sensor	ERAP1 HTS inh	F508del corr	E-sel inducer	DENV2 CPE	INS-1E GSIS act
O=C(C[C@@H]1CC[C@H]2[C@@H](COC[C@H](O)CN2Cc2ccc(Cl)cc2)O1)NCc1cccc(F)c1	-4.6[16.7 µM]	2.9	-2.4	0.1	-3.2	-12.6
CC(=O)N1c2c(cc(Br)cc2S(=O)(=O)NCc2ccccc2)CC1C (stereo not drawn)	124.6*	6.7	-1.4	-0.1	5.1	5.2
COC(=O)c1cc(-c2c(-c3cc(OC)c(OC)c(OC)c3)noc2C)cc([N+](=O)[O-])c1	-0.4	-3.3	2.1	-0.1	20.6*	.
O=C(Nc1ccccc1)c1cc([N+](=O)[O-])ccc1NC1CCCCC1	122.8*	-1.6	-0.9	.	-5.7	14.8
Cc1noc(C)c1NC(=O)N(C)C[C@@H]1Oc2ccc(NS(=O)(=O)c3cccs3)cc2C(=O)N([C@@H](C)CO)C[C@H]1C	2.5[16.7 µM]	0.0	0.8	-7.4	37.6*	6.6
CCC(=O)N(C)C[C@H]1Oc2ncc(-c3ccc(C)cc3)cc2C(=O)N([C@H](C)CO)C[C@@H]1C	20.7[16.7 µM]	4.0	0.6	-0.1	10.3	-2.8
COc1ccc(-c2cnc3c(c2)C(=O)N([C@H](C)CO)C[C@H](C)[C@@H](CN(C)S(=O)(=O)c2ccc(OC)cc2)O3)cc1	23.2[16.7 µM]	.	-1.9	-0.4	.	-33.1
C[C@@H]1CCCCO[C@@H](CN(C)CC2CCCCC2)[C@@H](C)CN([C@@H](C)CO)C(=O)c2cc(NS(=O)(=O)c3ccc(F)cc3)ccc2O1	-7.8[16.7 µM]	-9.9	2.0	-0.1	3.7	-23.6
COc1cc2c(cc1OC)C(C)N(C(=O)Nc1cc(C)cc(C)c1)CC2 (stereo not drawn)	35.8	-3.3	12.8*	.	-4.0	2.8
COc1ccc2c3c([nH]c2c1)[C@@H](CO)N(C(=O)c1ccc(F)cc1)CC31CN(Cc2cccnc2)C1	.	-2.8	0.1	-0.2	6.8	-12.2
O=C(CC1CC1)N1[C@H](CO)[C@@H](c2ccccc2)C12CN(Cc1ccncc1)C2	.	-2.1	0.7	-0.1	-10.9	22.5
CCS(=O)(=O)N1CC2(C1)[C@H](c1ccccc1)[C@@H](CO)N2C(=O)C1CC1	.	0.3	-1.0	-0.2	22.6*	3.4
Cc1cccn2c(=O)c3cc(C(=O)NCCN4CCOCC4)c(=N)n(CCCN4CCOCC4)c3nc12	-12.2	34.9*	1.5	0.1	0.8	-9.0
Cc1nc(SCc2ccccc2C)n[nH]1	-4.4	.	.	.	.	16.4
CC(C)NC(=O)N(C)C[C@@H]1Oc2ccc(NC(=O)CCC(F)(F)F)cc2C(=O)N([C@@H](C)CO)C[C@H]1C	0.7[16.7 µM]	-0.3	0.6	-3.6	-12.1	25.8
CO[C@@H](CN(C)S(=O)(=O)c1ccc(C)cc1)[C@H](C)CN([C@H](C)CO)S(=O)(=O)c1cccc(Cl)c1	.	-0.1	15.0*	0.3	7.4	-17.0
CO[C@H]1CN(C)C(=O)c2cc(NS(=O)(=O)c3cccc(F)c3)ccc2OC[C@@H](C)N(Cc2cc(F)ccc2F)C[C@@H]1C	-2.2[16.7 µM]	-0.8	0.2	-0.3	22.1*	-12.1
C[C@H](CO)N1C[C@H](C)[C@@H](CN(C)Cc2ccc3c(c2)OCO3)Oc2ccc(NC(=O)c3ccncc3)cc2CC1=O	-2.4[16.7 µM]	-1.1	0.5	0.1	29.0*	-4.9
CNC[C@H]1Oc2ccc(NS(=O)(=O)c3ccc(Cl)cc3)cc2CC(=O)N([C@@H](C)CO)C[C@@H]1C	-0.5[16.7 µM]	2.2	-2.9	0.1	27.1*	-3.1
C[C@@H]1CCCCO[C@@H](CN(C)Cc2ccc(Cl)c(Cl)c2)[C@@H](C)CN([C@H](C)CO)C(=O)c2cc(NS(=O)(=O)c3ccc(Cl)cc3)ccc2O1	-4.6[16.7 µM]	-3.3	2.5	.	78.7*	5.1
CO[C@@H]1CN(C)C(=O)c2ccc(NC(=O)Nc3cccc(Cl)c3)cc2OC[C@H](C)N(C(=O)Nc2c(C)noc2C)C[C@H]1C	.	1.7	0.7	0.1	30.6*	-7.2
Cc1ccc(S(=O)(=O)Nc2ccc3c(c2)C(=O)N([C@@H](C)CO)C[C@H](C)[C@@H](CN(C)S(C)(=O)=O)OCCCC[C@@H](C)O3)cc1	11.0[16.7 µM]	2.9	0.2	1.1	25.7*	-0.8
COc1ccccc1C(=O)Nc1c2c(nn1-c1ccc(Cl)cc1)CS(=O)(=O)C2	.	-1.9	0.4	-0.1	5.7	2.3
O=C1Nc2ccccc2C1Cc1ccc(OC(F)(F)F)cc1 (stereo not drawn)	.	4.6	1.5	0.1	3.2	.
Cc1noc(C)c1NC(=O)N(C)C[C@H]1Oc2c(NC(=O)Nc3ccc(C(F)(F)F)cc3)cccc2C(=O)N([C@@H](C)CO)C[C@@H]1C	-4.7[16.7 µM]	-1.2	2.2	-0.3	26.7*	-2.6
